Test results reported in ChEMBL document CHEMBL1122659, “Synthesis of some phosphonates with antiherpetic activity” (1984).
Values after ≈ are worked out from the molar mass of the structure shown. Active and inactive are the calls of the source. The calls are words filed in the database; no cut-off is given here.

Experiments:
[1] = In vitro ability to inhibit the herpes HSV-2 virus; assay type: functional, herpes simplex virus; settings: Oryctolagus cuniculus
Mus musculus [2] = organism: Mus musculus; assay: Percent survival rate of mice infected intravaginally with herpes simplex virus type 2 at daily dosage of 2.5%(treatment initiated 4-h postinfection and continued for 7 days); assay type: functional
Summary of the method: (§1)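 Mice infected intravaginally with HSV-2. Test agent suspended in gum tragacanth and applied intravaginally. Survival recorded.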

Mus musculus [3] = organism: Mus musculus; assay: Average survival rate of mice infected intravaginally with herpes simplex virus type 2 at daily dosage of 10%(treatment initiated 4-h postinfection and continued for 7 days); assay type: functional; summary of the method: as §1
Mus musculus [4] = organism: Mus musculus; assay: Percent survival rate of mice infected intravaginally with herpes simplex virus type 2 at daily dosage of 10%(treatment initiated 4-h postinfection and continued for 7 days); assay type: functional; summary of the method: as §1
Mus musculus [5] = organism: Mus musculus; assay: Percent survival rate of mice infected intravaginally with herpes simplex virus type 2 at daily dosage of 5%(treatment initiated 4-h postinfection and continued for 7 days); assay type: functional; summary of the method: as §1
Mus musculus [6] = organism: Mus musculus; assay: Average survival rate of mice infected intravaginally with herpes simplex virus type 2 at daily dosage of 5%(treatment initiated 4-h postinfection and continued for 7 days); assay type: functional; summary of the method: as §1
Mus musculus [7] = organism: Mus musculus; assay: Average survival rate of mice infected intravaginally with herpes simplex virus type 2 with placebo (treatment initiated 4-h postinfection and continued for 7 days)
Oryctolagus cuniculus = organism: Oryctolagus cuniculus; assay: In vitro ability to inhibit the herpes HSV-2 virus; Inactive; assay type: functional, organism-based; settings: herpes simplex virus

| SMILES | MIC [1] [µg/mL] | also measured |
| --- | --- | --- |
| CCOC(=O)c1ccc(OCCCCCCP(=O)(OCC)OCC)cc1 | 6 (≈ 15.5 µM) | – |
| CCOP(=O)(CCCCCCOc1c(Cl)cccc1Cl)OCC | 12 (≈ 31.3 µM) | – |
| CCCOP(=O)(CCCCCCOc1ccc(OC)cc1Cl)OCCC | 6 (≈ 14.7 µM) | – |
| CCOP(=O)(OCC)C(CCCCOc1ccc(OC)cc1Cl)C(C)=O (stereo not drawn) | 12 (≈ 29.5 µM) | – |
| CCOP(=O)(OCC)C(CCCCCOc1ccc(OC)cc1Cl)C(C)=O (stereo not drawn) | 6 (≈ 14.3 µM) | – |
| CCOP(=O)(OCC)C(CCCCCCOc1ccc(OC)cc1Cl)C(C)=O (stereo not drawn) | 6 (≈ 13.8 µM) | – |
| CCOP(=O)(OCC)C(CCCCCCCCOc1ccc(OC)cc1Cl)C(C)=O (stereo not drawn) | 6 (≈ 13 µM) | – |
| CCOC(=O)C(CCCCCCOc1ccc(OC)cc1Cl)P(=O)(OCC)OCC (stereo not drawn) | 3 (≈ 6.45 µM) | Survival (Mus musculus [2]): 10%; Average survival (Mus musculus [3]): >8.7 days; Survival (Mus musculus [4]): 20%; Survival (Mus musculus [5]): 10%; Average survival (Mus musculus [6]): >7.3 days; Average survival (Mus musculus [7]): >8.1 days |
| CCOP(=O)(OCC)C(CCCCc1ccc(OC)cc1)C(C)=O (stereo not drawn) | 25 (≈ 70.1 µM) | – |
| CCOP(=O)(OCC)C(CCCCCCCOc1ccc(OC)cc1Cl)C(C)=O (stereo not drawn) | 6 (≈ 13.4 µM) | – |
| CCOP(=O)(CCCCCCCCOc1ccc(OC)cc1Cl)OCC | – | MIC (Oryctolagus cuniculus): inactive |
| CCOP(=O)(CCCCCCCOc1ccc(OC)cc1Cl)OCC | – | MIC (Oryctolagus cuniculus): inactive |
